Test results published in the array DNA melting data of Ke et al. (doi:10.1101/2024.01.08.574731).

Tests used:
[1] = folding enthalpy; higher = less favourable; fluorescence melt of hairpins on a sequencing array, two-state fit; settings: sodium 0.088 M
How it was run: (§1)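 Two-state fits, bootstrapped, provided melting temperature and folding enthalpy from Cy3 fluorescence normalised to pre-quench Cy3 and to control constructs. Library hairpins with annealed Cy3 and quencher oligos were imaged on a sequenced MiSeq flow cell in 50 mM Na-HEPES pH 8.0, 25 mM NaCl, at 2.5 °C intervals up to 60 °C. Four replicates were combined with inverse-variance weighting. A 9.35 °C upward shift was applied to fitted temperatures to match UV melts.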

[2] = melting temperature; fluorescence melt of hairpins on a sequencing array, two-state fit, raised by 9.35 °C to match UV melts; settings: sodium 0.088 M
How it was run: as §1

Row | Sequence | folding enthalpy [1] [kcal/mol] | Tm [2] [°C]
1 | GGAACCGAAAGGTTCTCC ((((((....)))..))) | -10.8 | 51.9
2 | GGAACCTCGAAAGAGTCC (((..(((....)))))) | -11.3 | 27
3 | GGAACGCGAAAGCGTCC (((.(((....)))))) | -13.4 | 53.8
4 | GGAACGGGAAACTGTTCC (((((.(....).))))) | -42.4 | 53
5 | GGAACTCGAAAGAGATCC (((.(((....))).))) | -34.4 | 49.5
6 | GGAACTCGAAAGAGTCC (((.(((....)))))) | -19.5 | 49.2
7 | GGAACTGCGAAAGCATCC (((..(((....)))))) | -6.59 | 24.6
8 | GGAACTGGAAACAGTTTC (.(((((....))))).) | -27.7 | 46.2
9 | GGAAGAACGAAAGTTTCC (((..(((....)))))) | -14.9 | 33
10 | GGAAGACGAAAGTCATCC (((.(((....))).))) | -26 | 48.7
11 | GGAAGAGAAATCTTCC ((((((....)))))) | -24.1 | 47.7
12 | GGAAGAGGAAACTCCTCC (((.(((....))).))) | -13.9 | 28
13 | GGAAGAGGAAACTCTTTC (.(((((....))))).) | -27 | 37.3
14 | GGAAGAGGAAACTTTTCC ((((.((....)).)))) | -15.8 | 32.8
15 | GGAAGCGAAAGCTGATCC ((((((....)))..))) | -12.4 | 36.9
16 | GGAAGCGGAAACACTTCC (((((.(....).))))) | -32.9 | 44.3
17 | GGAAGCGGAAACGCTCCC ((.((((....)))).)) | -19.8 | 52.4
18 | GGAAGGCGAAAGCCATCC (((.(((....))).))) | -21.1 | 53.3
19 | GGAAGTACGAAAGTATCC (((..(((....)))))) | -11.1 | 23.4
20 | GGAAGTGAAAACTTCC ((((((....)))))) | -37.3 | 56.4
21 | GGAAGTGGAAACATTTCC ((((.((....)).)))) | -27.9 | 40.3
22 | GGAATAGGAAACTGTTCC ((((.((....)).)))) | -33 | 42.9
23 | GGAATCGAAAGATATCC ((((((....))).))) | -13.4 | 29.1

Row | Sequence | folding enthalpy [1] [kcal/mol] | Tm [2] [°C]
24 | GGAATCGAAAGATTCTCC ((((((....)))..))) | -13.5 | 44.4
25 | GGAATCGGAAACAATTCC (((((.(....).))))) | -27.8 | 32.6
26 | GGAATCGGAAACGATTCC (((((((....))))))) | -43.2 | 66.1
27 | GGAATGAAAATTCC (((((....))))) | -22.3 | 44.3
28 | GGAATGTCGAAAGACTCC (((..(((....)))))) | -14.3 | 32.6
29 | GGAATTCGAAAGAAATCC (((.(((....))).))) | -30.5 | 39.5
30 | GGAATTCGAAAGAAGTCC (((.(((....))).))) | -37.5 | 49.2
31 | GGACAAGAAATTGTCC ((((((....)))))) | -37.4 | 55.3
32 | GGACAAGGAAACTTGCCC ((.((((....)))).)) | -20.3 | 43
33 | GGACACCCGAAAGGGTCC (((..(((....)))))) | -11.5 | 40.9
34 | GGACACCGAAAGGTTTCC (((.(((....))).))) | -32.8 | 48.2
35 | GGACACGAAAGTGCTCC ((((((....))).))) | -22.5 | 50.1
36 | GGACACGAAAGTGTCTCC ((((((....)))..))) | -9.39 | 53.8
37 | GGACACGAAAGTGTTTCC ((((((....)))..))) | -11.5 | 38
38 | GGACAGCGAAAGCTTTCC (((.(((....))).))) | -29.6 | 48.3
39 | GGACAGGGAAACCTATCC (((.(((....))).))) | -19.3 | 32.6
40 | GGACATCGAAAGATATCC (((.(((....))).))) | -29.8 | 38
41 | GGACATGGAAACACGTCC ((((.((....)).)))) | -30 | 42.7
42 | GGACATGGAAACATGTCC (((((((....))))))) | -44.6 | 64.7
43 | GGACATGGAAACGTGTCC (((((.(....).))))) | -45.1 | 52.6
44 | GGACCACGAAAGTGTCC (((.(((....)))))) | -22 | 56.1
45 | GGACCACGAAAGTGTTCC (((.(((....))).))) | -24.8 | 49.4
46 | GGACCAGGAAACTAGTCC ((((.((....)).)))) | -26.9 | 36.4

Row | Sequence | folding enthalpy [1] [kcal/mol] | Tm [2] [°C]
47 | GGACCCGAAAGGGCGTCC ((((((....)))..))) | -16.7 | 49.1
48 | GGACCCGAAAGGGCTTCC ((((((....)))..))) | -17 | 40.6
49 | GGACCCGAAAGGGGTTCC ((((((....)))..))) | -15 | 48.3
50 | GGACCCGAAAGGGTTCC ((((((....))).))) | -16.8 | 59.7
51 | GGACCCGGAAACAGGCCC ((.((.(....).)).)) | -16.9 | 29
52 | GGACCGCGAAAGCGTTCC (((.(((....))).))) | -20.9 | 53.1
53 | GGACCGGGAAACCGATCC (((.(((....))).))) | -35.7 | 48
54 | GGACGACGAAAGTCATCC (((.(((....))).))) | -23.5 | 48.8
55 | GGACGACGAAAGTCTCC (((.(((....)))))) | -27.1 | 47
56 | GGACGAGGAAACCCGTCC (((((.(....).))))) | -39.1 | 54.2
57 | GGACGCGAAAGCGACTCC ((((((....)))..))) | -11.6 | 46.2
58 | GGACGCGAAAGCGCTCC ((((((....))).))) | -20.5 | 54.9
59 | GGACGCGAAAGCGGTTCC ((((((....)))..))) | -11.6 | 45.7
60 | GGACGCGAAAGCGTTTCC ((((((....)))..))) | -9.28 | 36.4
61 | GGACGCGGAAACACGCCC ((.((.(....).)).)) | -18.9 | 34.3
62 | GGACGCGGAAACGCATCC (((.(((....))).))) | -26.3 | 48.9
63 | GGACGCGGAAACGCGCCC ((.((((....)))).)) | -18.6 | 61.8
64 | GGACGCTCGAAAGAGTCC (((..(((....)))))) | -22.1 | 46.5
65 | GGACGGCCGAAAGGCTCC (((..(((....)))))) | -10.8 | 34.1
66 | GGACGGCGAAAGCCTCC (((.(((....)))))) | -16.4 | 53.5
67 | GGACGGTCGAAAGACTCC (((..(((....)))))) | -12.2 | 29.5
68 | GGACGTCGAAAGACTTCC (((.(((....))).))) | -29.9 | 48.1
69 | GGACGTGCGAAAGCATCC (((..(((....)))))) | -9.73 | 30.6

Row | Sequence | folding enthalpy [1] [kcal/mol] | Tm [2] [°C]
70 | GGACGTGGAAACACGCCC ((.((((....)))).)) | -35.7 | 53
71 | GGACGTGGAAACGCGTTC (.(((.(....).))).) | -24.2 | 44.3
72 | GGACTAGGAAACCAGTCC (((((.(....).))))) | -31 | 44.8
73 | GGACTAGGAAACTGGTTC (.((.((....)).)).) | -13.1 | 29.8
74 | GGACTCACGAAAGTGTCC (((..(((....)))))) | -19.3 | 41.5
75 | GGACTCCGAAAGGAATCC (((.(((....))).))) | -30.5 | 47.3
76 | GGACTCCGAAAGGATCC (((.(((....)))))) | -24.5 | 46.9
77 | GGACTCGAAAGAGAGTCC ((((((....)))..))) | -40.5 | 54.5
78 | GGACTCGAAAGAGCCTCC ((((((....)))..))) | -16.9 | 42.7
79 | GGACTCGAAAGAGCTTCC ((((((....)))..))) | -18.9 | 35.3
80 | GGACTCGAAAGAGTATCC ((((((....)))..))) | -13.8 | 33.3
81 | GGACTCGGAAACAAGTCC (((((.(....).))))) | -27.8 | 42.2
82 | GGACTGACGAAAGTCTCC (((..(((....)))))) | -9.45 | 28.6
83 | GGACTGGGAAACCAGTTC (.(((((....))))).) | -28.6 | 50.6
84 | GGACTGGGAAACCGGTTC (.((.((....)).)).) | -25.5 | 37.5
85 | GGACTTCGAAAGAACTCC (((.(((....))).))) | -13.2 | 29.6
86 | GGACTTGAAAAAGTCC ((((((....)))))) | -41.9 | 58.2
87 | GGACTTGCGAAAGCATCC (((..(((....)))))) | -9.43 | 26.3
88 | GGACTTGGAAACAAGCCC ((.((((....)))).)) | -31 | 46.1
89 | GGAGAACGAAAGTTTCC (((.(((....)))))) | -19.7 | 33.4
90 | GGAGAAGGAAACTTTTCC (((.(((....))).))) | -26.2 | 31.1
91 | GGAGACCGAAAGGTGTCC (((.(((....))).))) | -40.8 | 58.9
